According to ChEMBL document CHEMBL4340542, “Design, synthesis and biological evaluation of 4-aniline-thieno[2,3-d]pyrimidine derivatives as MNK1 inhibitors against renal cell carcinoma and nasopharyngeal carcinoma” (Bioorg Med Chem, 2019):

Target: MAP kinase-interacting serine/threonine-protein kinase 1 (Homo sapiens, UniProt Q9BUB5)
Assay: Inhibition of human MNK1 using CREBtide substrate by gamma-[32P]-ATP competitive inhibition assay
Outline: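 Run as the Eurofins KinaseProfiler radiometric assay, competitive with γ-[32P]-ATP. IC50 taken as the mean of independent experiments; the footnote gives two.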

Chain of MAP kinase-interacting serine/threonine-protein kinase 1 (Q9BUB5 whole entry): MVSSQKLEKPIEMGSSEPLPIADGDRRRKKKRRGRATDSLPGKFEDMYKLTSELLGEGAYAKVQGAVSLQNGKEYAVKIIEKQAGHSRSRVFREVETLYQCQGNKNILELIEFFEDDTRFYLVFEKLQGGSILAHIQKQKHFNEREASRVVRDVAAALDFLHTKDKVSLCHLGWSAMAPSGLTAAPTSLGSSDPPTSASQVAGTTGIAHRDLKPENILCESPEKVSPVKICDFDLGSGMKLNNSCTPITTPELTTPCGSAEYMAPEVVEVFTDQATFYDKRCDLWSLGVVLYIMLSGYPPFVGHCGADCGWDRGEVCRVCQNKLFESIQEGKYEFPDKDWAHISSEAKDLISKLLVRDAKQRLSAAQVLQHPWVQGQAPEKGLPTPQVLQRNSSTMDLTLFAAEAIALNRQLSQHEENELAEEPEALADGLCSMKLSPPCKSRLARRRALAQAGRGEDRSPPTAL

Compound	IC50 [nM]
Fc1ccc(Nc2ncnc3sc4c(c23)CCN(Cc2ccccc2)C4)c(F)c1	1100
O=[N+]([O-])c1ccccc1S(=O)(=O)N1CCc2c(sc3ncnc(Nc4cccc(F)c4)c23)C1	1990
Cc1ccc(Nc2ncnc3sc4c(c23)CCN(S(=O)(=O)c2ccc(F)cc2F)C4)c(Br)c1	1680
O=S(=O)(c1ccc(F)cc1F)N1CCc2c(sc3ncnc(Nc4ccc(F)cc4F)c23)C1	1100
COc1cccc(Nc2ncnc3sc4c(c23)CCN(S(=O)(=O)c2ccccc2[N+](=O)[O-])C4)c1	2020
Cc1ccc(Nc2ncnc3sc4c(c23)CCN(S(=O)(=O)c2ccccc2[N+](=O)[O-])C4)c(Br)c1	1650
Clc1cccc(Nc2ncnc3sc4c(c23)CCN(Cc2ccccc2)C4)c1	2290
O=S(=O)(c1cccs1)N1CCc2c(sc3ncnc(Nc4ccc(Cl)cc4F)c23)C1	1360
CC(C)(C)OC(=O)N1CCc2c(sc3ncnc(Nc4cccc(F)c4)c23)C1	2190
Brc1ccc(Nc2ncnc3sc4c(c23)CCCC4)cc1	1510
COc1cc(F)ccc1Nc1ncnc2sc3c(c12)CCN(S(=O)(=O)c1cccs1)C3	940
CC(C)(C)OC(=O)N1CCc2c(sc3ncnc(Nc4ccc(F)cc4F)c23)C1	1620
Cc1cccc(Nc2ncnc3sc4c(c23)CCN(S(=O)(=O)c2ccccc2[N+](=O)[O-])C4)c1	2060
CC(C)(C)OC(=O)N1CCc2c(sc3ncnc(Nc4ccc(Cl)cc4F)c23)C1	2160
COc1ccc(S(=O)(=O)N2CCc3c(sc4ncnc(Nc5cccc(OC)c5)c34)C2)cc1	2140
COc1ccc(S(=O)(=O)N2CCc3c(sc4ncnc(Nc5ccc(C)cc5Br)c34)C2)cc1	1890
Cc1cccc(Nc2ncnc3sc4c(c23)CCN(C)C4)c1	2220
COc1ccc(S(=O)(=O)N2CCc3c(sc4ncnc(Nc5cccc(Cl)c5)c34)C2)cc1	1400
O=[N+]([O-])c1ccccc1S(=O)(=O)N1CCc2c(sc3ncnc(Nc4ccc(F)cc4F)c23)C1	1080
COc1cccc(Nc2ncnc3sc4c(c23)CCN(Cc2ccccc2)C4)c1	1920

Compound	IC50 [nM]
Cc1ccc(Nc2ncnc3sc4c(c23)CCN(C)C4)c(Br)c1	1650
COc1cccc(Nc2ncnc3sc4c(c23)CCN(S(=O)(=O)c2ccc(F)cc2F)C4)c1	1880
COc1cccc(Nc2ncnc3sc4c(c23)CCCC4)c1	1700
Clc1ccc(Nc2ncnc3sc4c(c23)CCN(Cc2ccccc2)C4)cc1	1540
Clc1cccc(Nc2ncnc3sc4c(c23)CCCC4)c1	2430
O=S(=O)(c1ccc(F)cc1F)N1CCc2c(sc3ncnc(Nc4ccc(Cl)cc4)c23)C1	1500
O=S(=O)(c1cccs1)N1CCc2c(sc3ncnc(Nc4ccc(F)cc4F)c23)C1	1460
Cc1ccc(Nc2ncnc3sc4c(c23)CCN(C(=O)OC(C)(C)C)C4)c(Br)c1	1700
COc1ccc(S(=O)(=O)N2CCc3c(sc4ncnc(Nc5ccc(Cl)cc5)c34)C2)cc1	1220
Fc1cccc(Nc2ncnc3sc4c(c23)CCCC4)c1	2180
O=S(=O)(c1cccs1)N1CCc2c(sc3ncnc(Nc4cccc(F)c4)c23)C1	1500
O=S(=O)(c1cccs1)N1CCc2c(sc3ncnc(Nc4cccc(Cl)c4)c23)C1	1380
CC(C)(C)OC(=O)N1CCc2c(sc3ncnc(Nc4ccc(Cl)cc4)c23)C1	2240
O=S(=O)(c1ccc(F)cc1F)N1CCc2c(sc3ncnc(Nc4ccc(F)cc4Br)c23)C1	1280
CN1CCc2c(sc3ncnc(Nc4cccc(Cl)c4)c23)C1	1870
Cc1cccc(Nc2ncnc3sc4c(c23)CCN(S(=O)(=O)c2ccc(F)cc2F)C4)c1	2400
Cc1ccc(Nc2ncnc3sc4c(c23)CCN(Cc2ccccc2)C4)c(Br)c1	1570
COc1ccc(S(=O)(=O)N2CCc3c(sc4ncnc(Nc5cccc(C)c5)c34)C2)cc1	1410
Cc1ccc(Nc2ncnc3sc4c(c23)CCN(S(=O)(=O)c2cccs2)C4)c(Br)c1	1560
COc1cc(F)ccc1Nc1ncnc2sc3c(c12)CCN(C)C3	930
